# Hits are enriched below; roughly 2% of the tested compounds scored in any of these assays.
# Dynein cargo inh: inhibitors of GR-EGFP nuclear translocation, primary screen, dynein cargo transport inhibitor project, imaging, high-content, 3617.4 mouse cells | AID 1381, 2008 | 220,000 tested, 0.47% active | z-score, hits read low | test concentration mostly 20 µM; stimulated with dexamethasone, 1 µM; active compounds read low;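 active means plate z-score of nuclear minus cytoplasmic receptor signal below a set negative limit, without overly bright fluorescence or cell loss, cut at about -3.5 in these data, passing the limit was not always enough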;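 further: z-score of nuclear minus cytoplasmic ring GR-EGFP intensity difference per well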
#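 Schedule: 48 h induction, then 1 h compound, then 30 min agonist, 37 °C. Buffer or medium: tetracycline-free induction medium containing charcoal-stripped FBS. Reagent: 1.0 µM final dexamethasone stimulus. Evaluation: nuclear versus cytoplasmic GR-EGFP signal, averaged per well. Signal: high-content fluorescence imaging after fixation.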
# Furin inhibitor: human furin inhibitors, primary screen, biochemical, fluorescence intensity | P09958 | purified furin, fluorogenic substrate cleavage | inhibition, % at 20 µM or 30 µM | 220,000 tested, 0.061% active; in the data active means inhibition above about 25%
# Target sequence (P09958 108-714 limits assumed): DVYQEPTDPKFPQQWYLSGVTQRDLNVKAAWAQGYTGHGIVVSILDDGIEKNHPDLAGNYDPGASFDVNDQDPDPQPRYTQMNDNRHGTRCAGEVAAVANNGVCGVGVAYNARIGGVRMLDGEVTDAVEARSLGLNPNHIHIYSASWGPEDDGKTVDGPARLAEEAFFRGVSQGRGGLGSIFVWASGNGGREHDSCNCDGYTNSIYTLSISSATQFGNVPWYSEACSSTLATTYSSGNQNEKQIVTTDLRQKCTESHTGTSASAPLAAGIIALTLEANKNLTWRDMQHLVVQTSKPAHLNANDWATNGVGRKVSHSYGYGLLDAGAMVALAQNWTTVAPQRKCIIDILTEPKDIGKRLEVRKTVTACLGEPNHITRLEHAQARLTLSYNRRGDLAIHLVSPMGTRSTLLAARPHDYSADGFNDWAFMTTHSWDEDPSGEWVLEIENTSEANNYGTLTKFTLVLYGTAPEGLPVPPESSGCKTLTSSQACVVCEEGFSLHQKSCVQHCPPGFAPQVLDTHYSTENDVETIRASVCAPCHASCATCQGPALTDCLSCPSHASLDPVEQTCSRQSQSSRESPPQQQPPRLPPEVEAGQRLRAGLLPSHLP
# INS promoter inh: inhibitors of insulin promoter-driven GFP, primary screen, imaging, TRM-6 cells, eGFP reporter, cell count; inhibition, % at 2 µM; AID 1273, 2008; reporter expression induced with tamoxifen; 130,000 tested, 0.9% active;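 active means inhibition above the mean plus 3 SD, with well images judged a real hit on visual review, cut at about 60% in these data, passing the limit was not always enough; inconclusive means inhibition over the cutoff but images rejected on review; inactive means inhibition not above the cutoff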
# HSV augment: enhancers of HSV replication in host cells, fold increase, host cell viability; HSV replication augmentation in cells; 220,000 tested, 0.005% active; maximum fold increase; AID 1956, 2009; in the data active means maximum fold increase above about 1.5; inconclusive means no clear call, values can overlap the other calls; tested in PC3 cells
# Autophagy HCS: autophagy modulators in MEF cells, primary screen, imaging, high-content, MEF GFP-LC3 | MEF GFP-LC3 puncta imaging; test concentration mostly 10 µM | calls only at 10 µM (by protocol) | 190,000 tested, 0.98% active | AID 463193, 2010;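 active means percentage of spot-positive cells more than 3 SD above its plate mean, without a fluorescence outlier flag or 80% toxicity; inconclusive means no clear call, values can overlap the other calls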;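 further: spot-positive cell cutoff set from DMSO-treated cells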
# Insulin prom up: insulin promoter activators in MIN6 cells, imaging, high-content screening, mouse beta cells; MIN6 insulin promoter-GFP reporter; active compounds read high; z-score at 5 µM; 190,000 tested, 0.3% active;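 active means z-score above 3 at 5 µM with at least 500 cells counted in the well; inconclusive means wells under 500 cells, flagged as cytotoxic or low count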
# * = called active by the depositor; i = inactive; ? = inconclusive; · = no result shown; + = active, no number.
SMILES,Dynein cargo inh,Furin inhibitor,INS promoter inh,HSV augment,Autophagy HCS,Insulin prom up
CN(C)CCOc1nc(-c2ccccc2)nc2c1oc1ccccc12,0.702,-19.3,8.8,i,+,-0.5
CCOC(=O)c1cc(C(C)C)sc1NC(=O)COC(=O)CCS(=O)(=O)c1ccccc1,-0.246,-0.8,60.0*,i,i,0.3
CCN(CC)CCCNC(=O)c1ccc2c(SCC(=O)O)c3c(nc2c1)CCC3,0.515,-8.8,38.9,i,i,-0.1
CC(/C=N/NC(=O)Cc1cccn1C)=C\c1ccccc1,-0.601,-4.2,75.0*,i,i,0.07
CCOC(=O)c1c(-c2ccccc2)oc2cc(CN(C)C)c(O)c(CN(C)C)c12,-1.11,-21.3,-100.0,·,+,·
Cc1cc(NC(=O)c2ccc3c(c2)C(=O)N(C2CCCCC2)C3=O)no1,1.75,-8.8,-6.8,i,+,0.31
CCN1/C(=C\C=C(C(C)=O)C(C)=O)Sc2ccccc21,2.1,8.7,i,?,i,7.73*
CN(C)c1nc(Nc2ccccc2)nc(Oc2ccc(=O)[nH]n2)n1,-0.526,-19.9,-5.3,i,i,·
Clc1ccc(/C=N/Nc2nnc(Cl)c3ccccc23)cc1,0.308,3.2,68.8,i,+,·
COc1ccc2nc(C)c3cc(C)oc3c2c1,0.874,-7.5,90.3*,i,i,0.37
Cc1ccc(-c2nc3ncccn3c2Nc2ccc3c(c2)OCCO3)cc1,1.31,-21.1,-19.4,i,i,-1.84
CCOC(=O)N1CCN(S(=O)(=O)c2ccc(C(=O)Nc3nc4c(s3)CC(C)CC4)cc2)CC1 (stereo not given),-0.215,-18.6,·,·,+,-1.09
CCc1nnc(NC(=O)CSc2nnc(Cc3cc(=O)[nH]c(=O)[nH]3)n2-c2ccc(OC)cc2)s1,0.65,-4.2,77.8*,i,i,0.24
CCC(CO)[n+]1c(C)cc(/C=C2\Sc3ccccc3N2Cc2ccccc2)cc1C (stereo not given),5.57,28.6*,·,·,+,?
CCOC(=O)C1CCN(C(=S)Nc2ccc(CC)cc2)CC1,-0.976,-28.8,40.0,i,i,0.66
Cc1ccc2c(Cl)cc(Cl)c(OCC(=O)Nc3ccc(C)c(S(=O)(=O)N(C)C)c3)c2n1,-0.369,2.1,·,i,i,0.03
O=C(Nc1nc2ccccc2s1)C1CC(=O)N(c2ccc(Br)cc2)C1 (stereo not given),-0.82,-13.6,66.7*,i,i,·
Cn1cc(SCC(=O)N2CCN(c3ccccc3)CC2)c2ccccc21,-0.993,-14.1,·,·,i,-0.08
C=CCSc1nc(NC)c2sccc2n1,0.026,-2.1,80.0*,i,i,-0.75
CCc1ccc(-n2c(=O)c3c(C)c(C(=O)N(C)C)sc3n(CC(=O)NCC3CCCO3)c2=O)cc1 (stereo not given),-0.516,-31.1,7.1,i,i,-0.13
O=[N+]([O-])c1cccc(-c2nc3ccc([N+](=O)[O-])cc3[nH]2)c1,-0.78,-25.2,91.7*,i,i,-1.66
CCCCCCN=CC1=C(O)C(C(=O)OC)C(C)(C)CC1=O (stereo not given),-0.598,-13.6,93.1*,i,i,-0.84
CC1(C)c2ccccc2N2CC(=O)NC21/C=C/c1ccco1 (stereo not given),-0.0225,-22.1,0.0,i,i,3.29*
COc1ccc(C2C(C#N)=C(N)N3C(=C2C#N)Sc2ccccc23)cc1 (stereo not given),-0.136,-4.0,·,?,+,1.3
CN(C)/C=C/C(=O)c1cc(N2CCOCC2)ccc1[N+](=O)[O-],-1.25,-15.2,·,i,i,0.9
SMILES,Dynein cargo inh,Furin inhibitor,INS promoter inh,HSV augment,Autophagy HCS,Insulin prom up
COC(=O)CSC(C)C(=O)Nc1nnc(C(C)C)s1 (stereo not given),-0.158,-20.6,35.3,i,+,-1.24
Cc1cc(C)nc(N2CCC(C(=O)NNC(=O)c3ccc(Cl)cc3)CC2)n1,-0.573,-23.6,·,i,·,-0.23
O=C(NCc1ccccc1)C1CCN(S(=O)(=O)c2ccc(Cl)cc2)CC1,-0.053,-18.1,·,i,i,-0.97
COCCSc1ccccc1C(=O)N1CCN(Cc2ccccc2)CC1,-0.203,-32.0,·,i,i,-0.69
O=C(Nc1sc(-c2ccccc2)cc1C(=O)O)c1ccccc1,-0.828,-11.2,·,i,·,·
Cc1ccc(N)c(C(O)(C(F)(F)F)C(F)(F)F)c1,-1.03,-16.6,·,i,+,0.61
COc1cccc(C2CC(C(F)(F)F)n3nc(C(=O)Nc4c(C)n(C)n(-c5ccccc5)c4=O)cc3N2)c1 (stereo not given),-0.00929,-27.2,·,i,i,-0.05
Cc1ccc(NC(=O)c2cc(N3C(=O)CCC3=O)ccc2N2CCOCC2)cc1,1.59,-2.6,·,i,+,-0.79
Cc1ccccc1NS(=O)(=O)c1ccc(OCC(=O)NCc2cccnc2)cc1,-0.583,-15.8,·,i,+,-0.26
N#C/C(=C/c1ccc(Sc2nc3ccccc3[nH]2)o1)c1cccc(F)c1,3.22,-7.7,72.2*,i,i,2.09
CSc1nnc(C)c(/C=C/Nc2ccc(F)cc2F)n1,0.368,-18.1,·,i,i,0.04
COc1cc(N)c(Cl)cc1NC(=O)c1ccccc1,1.14,4.8,-19.2,i,i,0.52
O=C(Cc1nc(-c2ccc([N+](=O)[O-])cc2)cs1)Nc1ccccc1,-0.234,-21.0,-193.3,i,i,8.58*
CCN(C(=O)c1cn(C)c(=O)c2cc(OC)c(OC)cc12)c1ccccc1C,-0.492,-13.7,81.0*,i,i,0.06
Cn1c(SCC(=O)c2ccccc2)nnc1C1CC1,0.00349,-15.7,·,i,i,-0.07
CCN(CC)S(=O)(=O)c1ccc(/C=C/C(=O)OCC(=O)Nc2ccc(S(N)(=O)=O)cc2)cc1,0.896,-22.7,0.0,i,i,1.38
Cc1nnc(Sc2nc3ccccc3o2)c2ccccc12,-1.59,-13.8,12.1,i,i,-0.23
CCOc1ccccc1C(=O)Nc1cc(OC)ccc1OC,0.921,4.7,·,i,+,-0.29
CN(C)CCCN1C(=O)c2cccc3c(Br)ccc(c23)C1=O,-0.192,-4.1,-69.2,i,i,1.33
CC(=O)C(Cc1ccccc1)NC(=O)CN1CCN(Cc2ccccc2)CC1 (stereo not given),0.101,-3.2,·,i,i,0.3
c1ccn2cc(C34CC5CC(CC(C5)C3)C4)nc2c1,-0.766,-26.7,·,i,i,-0.5
CCn1cc(C(C)(C)C)c(C#N)c1NC(C)=O,0.165,-15.2,-35.7,i,+,-0.54
